IC50 and Activity data for 11 molecules are collected here from ChEMBL document CHEMBL1152809, “Structure-activity relationships of orotidine-5'-monophosphate decarboxylase inhibitors as anticancer agents” (J Med Chem, 2009).

Data set [1] can be described thus: Antitumor activity against human MDA468 cells after 3 days by WST1 assay. Type of data set: functional, cell-based. Particulars: MDA-MB-468, 72 h. Summed up: (§1)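 Cell lines grown in Iscove's MDM with 5% FCS, 50 µM 2-mercaptoethanol, penicillin and streptomycin; suspension lines kept at 0.5-1.5 × 10^6 cells/mL, adherent lines subconfluent. Cells seeded in triplicate at 10^4 cells/100 µL. Compounds were dissolved in water and added immediately at 0 to 100 µM final. WST.1 read at 440 nm on day 3; IC50 taken from OD versus concentration plots.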

A further data set concerns MDA-MB-468. Description: Antitumor activity against human MDA468 cells up to 50 uM after 3 days by WST1 assay. Type of data set: functional, cell-based. In a few lines:
as §1

For a further data set, the system named is SNB-19. Put plainly: Antitumor activity against human SNB19 cells up to 50 uM after 3 days by WST1 assay. Type of data set: functional, cell-based. Summed up:
as §1

The test system of another data set is OCI-AML2. Description: Antitumor activity against human OCI-AML2 cells after 3 days by WST1 assay. Type of data set: functional, cell-based. The settings on record: OCI-AML2, 72 h. Summed up:
as §1

The test system of data set [2] is MCF7. Put plainly: Antitumor activity against human MCF7 cells up to 50 uM after 3 days by WST1 assay. Type of data set: functional, cell-based. In a few lines: as §1
Another data set concerns OVCAR-4. Description: Antitumor activity against human OVCAR4 cells after 3 days by WST1 assay. The settings on record: for IC50: OVCAR-4, 72 h. Type of data set: functional, cell-based. In a few lines: as §1
The subject of another data set is COLO 205. Put plainly: Antitumor activity against human COLO205 cells after 3 days by WST1 assay. Type of data set: functional, cell-based. Particulars: for IC50: COLO 205, 72 h. Summed up: as §1
Data set [3] is described as follows: Antitumor activity against human OCI-My 2 cells after 3 days by WST1 assay. Type of data set: functional, cell-based. Particulars: 72 h. Summed up: as §1
The next data set deals with Hs-578T. Description: Antitumor activity against human Hs 578T cells up to 50 uM after 3 days by WST1 assay. Type of data set: functional, cell-based. Summed up:
as §1

In a further data set the test system is PC-3. Put plainly: Antitumor activity against human PC3 cells up to 50 uM after 3 days by WST1 assay. Type of data set: functional, cell-based. Summed up:
as §1

Data set [4] can be described thus: Antitumor activity against human LOX cells after 3 days by WST1 assay. Type of data set: functional, cell-based. Particulars: 72 h. Summed up: as §1
A short description of data set [5]: Cytotoxicity against human CCD-967 cells up to 50 uM after 3 days by WST1 assay. Type of data set: cell-based. The settings on record: ccd-967, 72 h. In a few lines: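 Cells grown in Iscove's MDM with 5% FCS, 50 µM 2-mercaptoethanol and antibiotics, kept subconfluent if adherent. Seeded in triplicate at 10^4 cells/100 µL with compounds (in water) added at once, 0 to 100 µM final. WST.1 formazan read at 440 nm on day 3; IC50 from OD versus concentration.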

Another data set relates to T47D. Description: Antitumor activity against human T47D cells up to 50 uM after 3 days by WST1 assay. Type of data set: functional, cell-based. Summed up: as §1
Data set [6] can be described thus: Antitumor activity against human OCI-LY7 cells after 3 days by WST1 assay. Particulars: OCI-Ly7, 72 h. Type of data set: functional, cell-based. In a few lines:
as §1

The nature of data set [7]: Antitumor activity against human SKW3 cells after 3 days by WST1 assay. Type of data set: functional, cell-based. The settings on record: SKW3, 72 h. Summed up:
as §1

A short description of data set [8]: Antitumor activity against human OCI-AML1 cells after 3 days by WST1 assay. The settings on record: ML1, 72 h. Type of data set: functional, cell-based. In a few lines:
as §1

The test system of data set [9] is MCF7. Description: Antitumor activity against human MCF7 cells after 3 days by WST1 assay. Type of data set: functional, cell-based. Particulars: MCF7, 72 h. In a few lines: as §1

Active and inactive are the calls of the source. The calls are words filed in the database; no cut-off is given here.

Consider `CNc1cc(=O)[nH]c(=O)n1[C@@H]1O[C@H](CO)[C@@H](O)[C@H]1O`, for which the half-inhibitory concentration (IC50) (in [1]; in the data set with OCI-AML2; in the data set with OVCAR-4; in the data set with COLO 205; in [3]; in data set [4]) was over 50 µM throughout. For the same molecule, the IC50 (in [6]; in data set [7]; in data set [8]; in the data set with MCF7 [9]) was over 50 µM in each case. The result in the data set on MDA-MB-468, in the data set with SNB-19, in the data set on MCF7 [2], in the data set on Hs-578T, in the data set with PC-3 and with T47D was inactive. Moreover, in data set [5], the Activity result is “Not Active”.

In the case of `O=c1cc(O)n([C@@H]2O[C@H](COP(=O)(O)O)[C@@H](O)[C@H]2O)c(=O)[nH]1`, the concentration for half-maximal inhibition (IC50) (in data set [1]; in the data set on OCI-AML2; with OVCAR-4; in the data set on COLO 205; in data set [3]; in [4]) was over 50 µM each time. Besides, the IC50 (in data set [6]; in data set [7]; in [8]; in the data set with MCF7 [9]) was over 50 µM throughout. Further, the outcome in the data set with MDA-MB-468, in the data set on SNB-19, in the data set on MCF7 [2], in the data set on Hs-578T, in the data set on PC-3 and with T47D was inactive. The Activity result in [5] was “Not Active”.

Consider `CCc1c(F)c(=O)[nH]c(=O)n1[C@@H]1O[C@H](CO)[C@@H](O)[C@H]1O`, for which the half-maximal inhibitory concentration (IC50) in data set [1] is 5.3 µM; in data set [3] it was 1.4 µM; in data set [4] it was 4.5 µM; in data set [6] it was 1.9 µM; in data set [7], 1.2 µM; in data set [8], 2.1 µM. For the same molecule, in the data set on MCF7 [9], half-maximal inhibition (IC50) required 31.4 µM. Moreover, the result with SNB-19, in the data set with Hs-578T, in the data set with PC-3 and with T47D was inactive. Further, the Activity result in data set [5] is “Not Active”.

Consider `Nc1cc(=O)[nH]c(=O)n1[C@@H]1O[C@H](CO)[C@@H](O)[C@H]1O`, for which the IC50 (in [1]; in the data set with OCI-AML2; with OVCAR-4; in the data set on COLO 205; in data set [3]; in [4]) was over 50 µM throughout. Besides, the 50% inhibitory concentration (IC50) (in data set [6]; in data set [7]; in data set [8]; in the data set with MCF7 [9]) was over 50 µM throughout. Further, the result in the data set on MDA-MB-468, in the data set with SNB-19, in the data set with MCF7 [2], with Hs-578T, in the data set with PC-3 and in the data set on T47D was inactive. Further, the Activity result in data set [5] is on record as “Not Active”.

Consider `O=Cc1cc(=O)[nH]c(=O)n1[C@@H]1O[C@H](CO)[C@@H](O)[C@H]1O`, for which the IC50 (in data set [1]; in the data set with OCI-AML2; in data set [3]; in [4]; in [6]; in data set [7]) was over 50 µM in each case. Further, the IC50 (in [8]; with MCF7 [9]) was over 50 µM throughout. The result in the data set with MDA-MB-468, in the data set on SNB-19, in the data set on MCF7 [2], with OVCAR-4, in the data set with COLO 205 and in the data set on Hs-578T was inactive. Also, the result in the data set on PC-3 and in the data set with T47D was inactive. In addition, the Activity entry in [5] is “Not Active”.

In the case of `O=c1cc(O)n([C@@H]2O[C@H](CO)[C@@H](O)[C@H]2O)c(=O)[nH]1`, the IC50 (in data set [1]; in the data set with OCI-AML2; with OVCAR-4; in the data set with COLO 205; in data set [3]; in [4]) was over 50 µM in each case. For the same molecule, the concentration for half-maximal inhibition (IC50) (in data set [6]; in [7]; in data set [8]; in the data set on MCF7 [9]) was over 50 µM in each case. Moreover, the outcome with MDA-MB-468, in the data set with SNB-19, in the data set with MCF7 [2], in the data set on Hs-578T, with PC-3 and in the data set with T47D was inactive. Moreover, in data set [5], the Activity result is reported as “Not Active”.

Consider `CN(C)c1cc(=O)[nH]c(=O)n1[C@@H]1O[C@H](CO)[C@@H](O)[C@H]1O`, for which the IC50 (in [1]; with OCI-AML2; in the data set with OVCAR-4; in the data set with COLO 205; in data set [3]; in data set [4]) was over 50 µM throughout. Also, the IC50 (in data set [6]; in data set [7]; in [8]; in the data set on MCF7 [9]) was over 50 µM throughout. Also, the outcome in the data set with MDA-MB-468, with SNB-19, in the data set on MCF7 [2], in the data set on Hs-578T, with PC-3 and with T47D was inactive. For the same molecule, the Activity entry in data set [5] is given as “Not Active”.

On to `CN(C)c1cc(=O)[nH]c(=O)[nH]1`, for which the IC50 (in data set [1]; with OCI-AML2; in the data set on OVCAR-4; in the data set on COLO 205; in [3]; in [4]) was over 50 µM each time. For the same molecule, the IC50 (in [6]; in data set [7]; in data set [8]; in the data set on MCF7 [9]) was over 50 µM each time. For the same molecule, the outcome with MDA-MB-468, with SNB-19, with MCF7 [2], in the data set on Hs-578T, in the data set with PC-3 and in the data set on T47D was inactive. The Activity result in [5] is “Not Active”.

Turning to `CC(=O)OC[C@H]1O[C@@H](n2c(I)cc(=O)[nH]c2=O)[C@H](O)[C@@H]1O`, the IC50 in data set [1] was over 50 µM; in the data set with OCI-AML2, 11.7 µM; in the data set with OVCAR-4, over 50 µM; with COLO 205, over 50 µM; in [3], 1.3 µM; in data set [4], 1.1 µM. The half-inhibitory concentration (IC50) in [6] amounted to 36.2 µM; in data set [7] it was 1.6 µM; in data set [8], 15.2 µM; with MCF7 [9], 4.4 µM. Moreover, the outcome with MDA-MB-468, in the data set with SNB-19, in the data set with Hs-578T, in the data set on PC-3 and with T47D was inactive. Besides, the Activity entry in data set [5] is “Not Active”.

As for `COC(=O)c1cc(=O)[nH]c(=O)n1[C@@H]1O[C@H](CO)[C@@H](O)[C@H]1O`, the concentration for half-maximal inhibition (IC50) in [1] is over 50 µM; in the data set with OCI-AML2 it was over 50 µM; in the data set with OVCAR-4, over 50 µM; with COLO 205 it was over 50 µM; in data set [3] it was 42.3 µM; in data set [4] it was over 50 µM. For the same molecule, the half-inhibitory concentration (IC50) (in data set [6]; in [7]; in data set [8]; in the data set with MCF7 [9]) was over 50 µM each time. In addition, the result in the data set with MDA-MB-468, in the data set on SNB-19, in the data set on MCF7 [2], in the data set on Hs-578T, in the data set with PC-3 and in the data set on T47D was inactive. Further, the Activity entry in data set [5] is “Not Active”.

With `O=c1[nH]c(=O)n([C@@H]2O[C@H](CO)[C@@H](O)[C@H]2O)cc1F` [5-FLUOROURIDINE], the outcome with MDA-MB-468, with SNB-19, in the data set on MCF7 [2], in the data set on Hs-578T, in the data set with PC-3 and in the data set with T47D was inactive. The Activity entry in [5] is given as “Not Active”.
